In the library only some 2.4% were active in any assay of this set; here they are far more common.
TDP2 absorb – blocks human TDP2 phosphodiesterase activity; O95551; recombinant TDP2, T5PNP hydrolysis, p-nitrophenol absorbance 415 nm; inhibition, % at 12.8 µM; 370,000 tested, 0.34% active; AID 720702;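 active = inhibition above the mean of all tested compounds plus 3 SD, set per campaign, cut at about 25% in these data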;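 note: 0% = DMSO with enzyme and 100% = buffer with substrate but no TDP2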
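Assay system: recombinant human TDP2 / Reagent: T5PNP substrate at 5 mM, a TopII-DNA adduct mimic / Measured by: epi absorbance from released p-nitrophenol / Evaluation: % inhibition relative to enzyme-containing and enzyme-free wells / Control set: enzyme-free and DMSO wells / Replicates: each compound tested once, singlicate / Schedule: enzyme reaction with compound for 2 h at 37 °C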
Apaf-1 inh – inhibitors of human Apaf-1 apoptosome. O14727. reconstituted apoptosome caspase-3 activity, DEVD-Rh110 fluorescence. inhibition, % at 20 µM. 330,000 tested, 0.71% active. AID 489030; active = inhibition of at least 40% at 20 µM;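 note: plate controls were DMSO wells for no effect and DEVD-CHO caspase inhibitor wells for full effect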
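Assay system – apoptosome proteins · Medium – Hepes buffer, pH 7.5 · Also added – cytochrome c with DEVD-Rh110 · Timing – 30 min compound preincubation, 50 min activation, room temperature · Detection – Rh110 fluorescence, excitation 480 nm, emission 540 nm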
TCR-CD3 inh – blocks the human TCR-CD3 interaction; TAMRA-labeled TCR probe fluorescence, biochemical; inhibition, % at 9.4 µM; 360,000 tested, 0.37% active; AID 651800; in the data active = inhibition above about 19%;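 note: recombinant mutant TCR 2C K166C tagged with TAMRA read by polarization; 0% = receptor in buffer alone and 100% = receptor with positive control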
SIAE inh – blocks human sialic acid acetylesterase; Q9HAT2; SIAE FP-Rh probe binding, fluorescence polarization; inhibition, % at 9.66 µM; 370,000 tested, 0.69% active;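 active = inhibition above a cutoff: mean of compounds within the control limits plus 3 SD of those, cut at about 17% in these data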;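 note: 0% = plate median of compound wells and 100% = probe without SIAE protein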
GSTO1 inh – counter-screen for RBBP9 inhibitors: inhibitors of human GSTO1; P78417; recombinant GSTO1, activity-based probe fluorescence polarization; inhibition, % at 5.96 µM; 300,000 tested, 1.1% active; AID 1974;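 active = inhibition above the campaign mean inhibition plus 3 SD, cut at about 35% in these data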;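 note: 0% = GSTO1-1 with DMSO and 100% = wells lacking GSTO1-1 enzyme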
PAD4 FP inh – PAD4 (human) enzyme inhibition | inhibition, % at 6.36 µM | 330,000 tested, 0.41% active | Q9UM07 | recombinant PAD4, RCA probe fluorescence polarization;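 active = percent inhibition above a cutoff equal to the mean of all tested compounds plus 3 SD, cut at about 15% in these data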;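 note: 0% = PAD4 with RCA probe and DMSO and 100% = probe without PAD4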
SIAE confirm – human SIAE inhibition, confirmation; shares compounds with SIAE inh; SIAE FP-Rh activity-based probe, fluorescence polarization; inhibition, % at 9.66 µM; 2,300 tested, 13% active; AID 1117263;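 active = mean inhibition of the replicates above the hit cutoff set in the primary screen, cut at about 17% in these data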;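 note: 0% = SIAE with DMSO and probe and 100% = probe without SIAE; inhibitors lower polarization as more probe stays unbound to SIAE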
Numbers without * were called inactive; ! = not confirmed by another sample.

Results for C=CCn1c(SCC(=O)NC(=O)NCC(C)C)nnc1C1CCCCC1 ?
TDP2 absorb: -6; Apaf-1 inh: -40; TCR-CD3 inh: 10; SIAE inh: -2; GSTO1 inh: -9; PAD4 FP inh: -3

How did CCOC(=O)CNS(=O)(=O)CCN1C(=O)c2ccccc2C1=O do in these assays?
TDP2 absorb: 8; Apaf-1 inh: -9; TCR-CD3 inh: 6; SIAE inh: 2; GSTO1 inh: -2; PAD4 FP inh: -1

What do the screens show for `CCOC(=O)CNC(=O)c1ccc(C)cc1`?
TDP2 absorb: 4; Apaf-1 inh: -21; TCR-CD3 inh: -4; SIAE inh: -3; GSTO1 inh: 4; PAD4 FP inh: -1

How did CC1(NC(=O)Cc2csc(-c3ccc(Cl)cc3)n2)CCS(=O)(=O)C1 (stereo not given) do in these assays?
TDP2 absorb: -8; Apaf-1 inh: 5; TCR-CD3 inh: -6; SIAE inh: -3; PAD4 FP inh: 0

What do the screens show for `O=C(CC[C@H]1O[C@@H](n2cnc3c(NC(=O)c4ccccc4)ncnc32)[C@H](O)[C@@H]1O)NCCCN1CCOCC1`?
TDP2 absorb: -4; TCR-CD3 inh: 0; SIAE inh: 19*; SIAE confirm: 13

Results for CCn1c2ccccc2c2cc(NC(=O)c3ccccc3[N+](=O)[O-])ccc21 ?
TDP2 absorb: 1; Apaf-1 inh: -1; TCR-CD3 inh: 3; SIAE inh: 21*; GSTO1 inh: 1; PAD4 FP inh: 2; SIAE confirm: 10

Results for COc1ccc(-c2nc3cccc(C)n3c2NCc2ccco2)cc1OC ?
TDP2 absorb: -17; Apaf-1 inh: 2; TCR-CD3 inh: 1; SIAE inh: 25*; GSTO1 inh: -3; PAD4 FP inh: 2; SIAE confirm: 4

What do the screens show for `Cc1ccc(S(=O)(=O)NNC(=S)NCCc2ccccc2)cc1`?
TDP2 absorb: 2; Apaf-1 inh: 2; TCR-CD3 inh: -7; SIAE inh: 0; GSTO1 inh: 0; PAD4 FP inh: 1

Results for C[C@H]1CN=C(N(C)C)N1CCc1ccc(F)cc1 ?
TDP2 absorb: 4; Apaf-1 inh: -14; TCR-CD3 inh: 4; SIAE inh: 2; GSTO1 inh: 0; PAD4 FP inh: -1

Results for CC1CCCN(c2nc3c(c(=O)[nH]c(=O)n3C)n2CCCc2ccccc2)C1 (stereo not given) ?
TDP2 absorb: 4; Apaf-1 inh: 21; TCR-CD3 inh: 5; SIAE inh: 18*; GSTO1 inh: 0; PAD4 FP inh: -2; SIAE confirm: 5

Results for O=S(=O)(Nc1nccs1)c1ccc(Cl)cc1 ?
TDP2 absorb: 1; Apaf-1 inh: -7; TCR-CD3 inh: 0; SIAE inh: 19*; GSTO1 inh: 6; PAD4 FP inh: -1; SIAE confirm: -2

Results for CCc1nnc(NC(=O)CCc2c[nH]c3ccccc23)s1 ?
TDP2 absorb: 4; Apaf-1 inh: 6; TCR-CD3 inh: -1; SIAE inh: 18*; GSTO1 inh: 0; PAD4 FP inh: 0; SIAE confirm: 5

What do the screens show for `CCN1CCN(S(=O)(=O)c2ccc(Cl)c(C(=O)N(C)CC(=O)Nc3c(C)cccc3C)c2)CC1`?
TDP2 absorb: -4; TCR-CD3 inh: -12; SIAE inh: 4

What do the screens show for `CC(=O)Nc1c2c(nn1-c1cccc(Cl)c1)CS(=O)(=O)C2`?
TDP2 absorb: 5; Apaf-1 inh: -6; TCR-CD3 inh: 2; SIAE inh: 18*; GSTO1 inh: 0; PAD4 FP inh: -3; SIAE confirm: -5

How did CCCNC(=O)c1ccc2c(=O)c(O)c(-c3ccc(Cl)c([N+](=O)[O-])c3)[nH]c2c1 do in these assays?
TDP2 absorb: 5; Apaf-1 inh: -3; TCR-CD3 inh: -3; SIAE inh: 28*; GSTO1 inh: 8; PAD4 FP inh: -2; SIAE confirm: 7

Results for O=C(/C=C/c1ccco1)NC(=S)Nc1ccc(N2CCCC2)cc1 ?
TDP2 absorb: 2; Apaf-1 inh: 11; TCR-CD3 inh: 11; SIAE inh: 18*; GSTO1 inh: 50*; PAD4 FP inh: 1; SIAE confirm: 7

Results for CN(CCc1ccccc1)C1CCCN(C(=O)Cn2cccn2)C1 (stereo not given) ?
TDP2 absorb: 2; Apaf-1 inh: -6; TCR-CD3 inh: -2; SIAE inh: -1; GSTO1 inh: 3; PAD4 FP inh: -2

What do the screens show for `CCCCOc1ccc(CSCCNC(=S)Nc2ccccc2)cc1`?
TDP2 absorb: 2; Apaf-1 inh: 27; TCR-CD3 inh: 0; SIAE inh: 3; GSTO1 inh: 5; PAD4 FP inh: -2

What do the screens show for `CC(=O)Nc1ccc2c(c1)C(N1CC3CCC(CC3)C1)c1ccccc1-2` (stereo not given)?
TDP2 absorb: 8; TCR-CD3 inh: 7; SIAE inh: 0

What do the screens show for `COc1ccccc1Nc1ccc2c(O)cc(S(=O)(=O)O)cc2c1`?
TDP2 absorb: 0; TCR-CD3 inh: 40*; SIAE inh: 28*; SIAE confirm: 53*

How did COC(=O)[C@@]12C[C@@H](CC(=O)NCc3ccc(C)o3)C(=O)N(Cc3ccc4c(c3)OCO4)C1=CCC(C)(C)C2 do in these assays?
TDP2 absorb: 2; TCR-CD3 inh: -5; SIAE inh: 17*; SIAE confirm: 6

What do the screens show for `CC1(C)NC(=O)N(CC(=O)N2CCC(Cc3ccccc3)CC2)C1=O`?
TDP2 absorb: -6; Apaf-1 inh: 1; TCR-CD3 inh: -4; SIAE inh: -4; GSTO1 inh: 3; PAD4 FP inh: -2

What do the screens show for `COc1ccc(/C=N/c2c(-c3ccco3)nc3ccccn23)cc1OC`?
TDP2 absorb: 5; Apaf-1 inh: 13; TCR-CD3 inh: 5; SIAE inh: 25*; GSTO1 inh: 5; PAD4 FP inh: 10; SIAE confirm: 7

Results for O=C(N/N=C/c1cccnc1)c1cccc(F)c1 ?
TDP2 absorb: -14; Apaf-1 inh: -16; TCR-CD3 inh: 2; SIAE inh: -3; GSTO1 inh: 10; PAD4 FP inh: -3

How did COc1c(S(=O)(=O)N2CCN(C(=O)c3ccco3)CC2)ccc(Cl)c1Cl do in these assays?
TDP2 absorb: 12; Apaf-1 inh: 9; TCR-CD3 inh: 6; SIAE inh: 73*; GSTO1 inh: -1; PAD4 FP inh: -2; SIAE confirm: 2

What do the screens show for `COc1cccc(C(=O)/C=C/Nc2cc(C)ccc2O)c1`?
TDP2 absorb: -1; Apaf-1 inh: 14; TCR-CD3 inh: 2; SIAE inh: 23*; GSTO1 inh: 4; PAD4 FP inh: -3; SIAE confirm: -4

Assay outcomes: PubChem BioAssay, several laboratories
